Experimental data reported in ChEMBL document CHEMBL3272198, “Preparation and in vitro antifungal activities of some quinolizidine derived hemiaminals and beta-tert-amino sulfides” (1976).

Legend:
Format in all cases: functional
Blastomyces dermatitidis [1] = experiment: Antifungal activity against Blastomyces dermatitidis Gilchrist & Stokes isolate 1107 at 10 ug/ml after 2 weeks (reference value: 35 mm); conditions: Gilchrist & Stokes isolate 1107, 336 h, read-out: DIZ
Summary of the method: (§1)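 Mycelial phase grown on Sabouraud dextrose agar at 25°C. Agar pH was set to 6 before the test solution was added and was 5.0-5.5 after. Test solutions contained HOAc and Me2SO, and solvent and blank controls were included. Each quadrant was center-inoculated with a 2 × 2 mm piece of a 2-week-old mycelial culture. Colony diameter was measured weekly for 3 weeks and reported as total increments (mm). Duplicates were run.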

Blastomyces dermatitidis [2] = experiment: Antifungal activity against Blastomyces dermatitidis Gilchrist & Stokes isolate 1107 at 80 ug/ml after 3 weeks (reference value: 40 mm); conditions: Gilchrist & Stokes isolate 1107, 504 h, read-out: DIZ; summary of the method: as §1
Blastomyces dermatitidis [3] = experiment: Antifungal activity against Blastomyces dermatitidis Gilchrist & Stokes isolate 1107 at 60 ug/ml after 3 weeks (reference value: 40 mm); conditions: Gilchrist & Stokes isolate 1107, 504 h, read-out: DIZ; summary of the method: as §1
Blastomyces dermatitidis [4] = experiment: Antifungal activity against Blastomyces dermatitidis Gilchrist & Stokes isolate 1107 at 10 ug/ml after 3 weeks (reference value: 40 mm); conditions: Gilchrist & Stokes isolate 1107, 504 h, read-out: DIZ; summary of the method: as §1
Histoplasma capsulatum [5] = experiment: Antifungal activity against Histoplasma capsulatum Darling isolate 1106 at 100 ug/ml after 1 week (reference value: 14 mm); conditions: Darling isolate 1106, 168 h, read-out: DIZ
Histoplasma capsulatum [6] = experiment: Antifungal activity against Histoplasma capsulatum Darling isolate 1106 at 80 ug/ml after 1 week (reference value: 14 mm); conditions: Darling isolate 1106, 168 h, read-out: DIZ
Histoplasma capsulatum [7] = experiment: Antifungal activity against Histoplasma capsulatum Darling isolate 1106 at 40 ug/ml after 1 week (reference value: 14 mm); conditions: Darling isolate 1106, 168 h, read-out: DIZ
Histoplasma capsulatum [8] = experiment: Antifungal activity against Histoplasma capsulatum Darling isolate 1106 at 20 ug/ml after 1 week (reference value: 14 mm); conditions: Darling isolate 1106, 168 h, read-out: DIZ
Histoplasma capsulatum [9] = experiment: Antifungal activity against Histoplasma capsulatum Darling isolate 1106 at 10 ug/ml after 1 week (reference value: 14 mm); conditions: Darling isolate 1106, 168 h, read-out: DIZ
Histoplasma capsulatum [10] = experiment: Antifungal activity against Histoplasma capsulatum Darling isolate 1106 at 100 ug/ml after 2 weeks (reference value: 25 mm); conditions: Darling isolate 1106, 336 h, read-out: DIZ
Histoplasma capsulatum [11] = experiment: Antifungal activity against Histoplasma capsulatum Darling isolate 1106 at 40 ug/ml after 2 weeks (reference value: 25 mm); conditions: Darling isolate 1106, 336 h, read-out: DIZ
Histoplasma capsulatum [12] = experiment: Antifungal activity against Histoplasma capsulatum Darling isolate 1106 at 20 ug/ml after 2 weeks (reference value: 25 mm); conditions: Darling isolate 1106, 336 h, read-out: DIZ
Histoplasma capsulatum [13] = experiment: Antifungal activity against Histoplasma capsulatum Darling isolate 1106 at 100 ug/ml after 3 weeks (reference value: 31 mm); conditions: Darling isolate 1106, 504 h, read-out: DIZ
Histoplasma capsulatum [14] = experiment: Antifungal activity against Histoplasma capsulatum Darling isolate 1106 at 60 ug/ml after 3 weeks (reference value: 31 mm); conditions: Darling isolate 1106, 504 h, read-out: DIZ
Histoplasma capsulatum [15] = experiment: Antifungal activity against Histoplasma capsulatum Darling isolate 1106 at 40 ug/ml after 3 weeks (reference value: 31 mm); conditions: Darling isolate 1106, 504 h, read-out: DIZ
Histoplasma capsulatum [16] = experiment: Antifungal activity against Histoplasma capsulatum Darling isolate 1106 at 10 ug/ml after 3 weeks (reference value: 31 mm); conditions: Darling isolate 1106, 504 h, read-out: DIZ
Blastomyces dermatitidis [17] = experiment: Antifungal activity against Blastomyces dermatitidis Gilchrist & Stokes isolate 1099 at 80 ug/ml after 1 week (reference value: 14 mm); conditions: Gilchrist & Stokes isolate 1099, 168 h, read-out: DIZ
Blastomyces dermatitidis [18] = experiment: Antifungal activity against Blastomyces dermatitidis Gilchrist & Stokes isolate 1099 at 60 ug/ml after 1 week (reference value: 14 mm); conditions: Gilchrist & Stokes isolate 1099, 168 h, read-out: DIZ
Blastomyces dermatitidis [19] = experiment: Antifungal activity against Blastomyces dermatitidis Gilchrist & Stokes isolate 1099 at 40 ug/ml after 1 week (reference value: 14 mm); conditions: Gilchrist & Stokes isolate 1099, 168 h, read-out: DIZ
Blastomyces dermatitidis [20] = experiment: Antifungal activity against Blastomyces dermatitidis Gilchrist & Stokes isolate 1099 at 10 ug/ml after 1 week (reference value: 14 mm); conditions: Gilchrist & Stokes isolate 1099, 168 h, read-out: DIZ; summary of the method: as §1
Blastomyces dermatitidis [21] = experiment: Antifungal activity against Blastomyces dermatitidis Gilchrist & Stokes isolate 1099 at 80 ug/ml after 2 weeks (reference value: 27 mm); conditions: Gilchrist & Stokes isolate 1099, 336 h, read-out: DIZ
Blastomyces dermatitidis [22] = experiment: Antifungal activity against Blastomyces dermatitidis Gilchrist & Stokes isolate 1099 at 60 ug/ml after 2 weeks (reference value: 27 mm); conditions: Gilchrist & Stokes isolate 1099, 336 h, read-out: DIZ; summary of the method: as §1
Blastomyces dermatitidis [23] = experiment: Antifungal activity against Blastomyces dermatitidis Gilchrist & Stokes isolate 1099 at 40 ug/ml after 2 weeks (reference value: 27 mm); conditions: Gilchrist & Stokes isolate 1099, 336 h, read-out: DIZ; summary of the method: as §1
Blastomyces dermatitidis [24] = experiment: Antifungal activity against Blastomyces dermatitidis Gilchrist & Stokes isolate 1099 at 10 ug/ml after 2 weeks (reference value: 27 mm); conditions: Gilchrist & Stokes isolate 1099, 336 h, read-out: DIZ; summary of the method: as §1
Blastomyces dermatitidis [25] = experiment: Antifungal activity against Blastomyces dermatitidis Gilchrist & Stokes isolate 1099 at 100 ug/ml after 3 weeks (reference value: 34 mm); conditions: Gilchrist & Stokes isolate 1099, 504 h, read-out: DIZ; summary of the method: as §1
Blastomyces dermatitidis [26] = experiment: Antifungal activity against Blastomyces dermatitidis Gilchrist & Stokes isolate 1107 at 100 ug/ml after 1 week (reference value: 20 mm); conditions: Gilchrist & Stokes isolate 1107, 168 h, read-out: DIZ
Blastomyces dermatitidis [27] = experiment: Antifungal activity against Blastomyces dermatitidis Gilchrist & Stokes isolate 1107 at 60 ug/ml after 1 week (reference value: 20 mm); conditions: Gilchrist & Stokes isolate 1107, 168 h, read-out: DIZ
Blastomyces dermatitidis [28] = experiment: Antifungal activity against Blastomyces dermatitidis Gilchrist & Stokes isolate 1107 at 40 ug/ml after 1 week (reference value: 20 mm); conditions: Gilchrist & Stokes isolate 1107, 168 h, read-out: DIZ
Blastomyces dermatitidis [29] = experiment: Antifungal activity against Blastomyces dermatitidis Gilchrist & Stokes isolate 1107 at 10 ug/ml after 1 week (reference value: 20 mm); conditions: Gilchrist & Stokes isolate 1107, 168 h, read-out: DIZ; summary of the method: as §1
Blastomyces dermatitidis [30] = experiment: Antifungal activity against Blastomyces dermatitidis Gilchrist & Stokes isolate 1107 at 100 ug/ml after 2 weeks (reference value: 35 mm); conditions: Gilchrist & Stokes isolate 1107, 336 h, read-out: DIZ; summary of the method: as §1
Blastomyces dermatitidis [31] = experiment: Antifungal activity against Blastomyces dermatitidis Gilchrist & Stokes isolate 1107 at 40 ug/ml after 2 weeks (reference value: 35 mm); conditions: Gilchrist & Stokes isolate 1107, 336 h, read-out: DIZ; summary of the method: as §1
Histoplasma capsulatum [32] = experiment: Antifungal activity against Histoplasma capsulatum Darling isolate 1098 at 100 ug/ml after 1 week (reference value: 12 mm); conditions: Darling isolate 1098, 168 h, read-out: DIZ
Histoplasma capsulatum [33] = experiment: Antifungal activity against Histoplasma capsulatum Darling isolate 1098 at 80 ug/ml after 1 week (reference value: 12 mm); conditions: Darling isolate 1098, 168 h, read-out: DIZ
Histoplasma capsulatum [34] = experiment: Antifungal activity against Histoplasma capsulatum Darling isolate 1098 at 60 ug/ml after 1 week (reference value: 12 mm); conditions: Darling isolate 1098, 168 h, read-out: DIZ
Histoplasma capsulatum [35] = experiment: Antifungal activity against Histoplasma capsulatum Darling isolate 1098 at 20 ug/ml after 1 week (reference value: 12 mm); conditions: Darling isolate 1098, 168 h, read-out: DIZ
Histoplasma capsulatum [36] = experiment: Antifungal activity against Histoplasma capsulatum Darling isolate 1098 at 100 ug/ml after 2 weeks (reference value: 21 mm); conditions: Darling isolate 1098, 336 h, read-out: DIZ
Histoplasma capsulatum [37] = experiment: Antifungal activity against Histoplasma capsulatum Darling isolate 1098 at 80 ug/ml after 2 weeks (reference value: 21 mm); conditions: Darling isolate 1098, 336 h, read-out: DIZ
Histoplasma capsulatum [38] = experiment: Antifungal activity against Histoplasma capsulatum Darling isolate 1098 at 40 ug/ml after 2 weeks (reference value: 21 mm); conditions: Darling isolate 1098, 336 h, read-out: DIZ
Histoplasma capsulatum [39] = experiment: Antifungal activity against Histoplasma capsulatum Darling isolate 1098 at 10 ug/ml after 2 weeks (reference value: 21 mm); conditions: Darling isolate 1098, 336 h, read-out: DIZ
Histoplasma capsulatum [40] = experiment: Antifungal activity against Histoplasma capsulatum Darling isolate 1098 at 80 ug/ml after 3 weeks (reference value: 28 mm); conditions: Darling isolate 1098, 504 h, read-out: DIZ

CS[C@@]1(C)CC[C@@H]2CCCCN2C1O (stereo not given in full)
zone of inhibition at 10 µg/mL (Blastomyces dermatitidis [1]): 33 mm
zone of inhibition at 80 µg/mL (Blastomyces dermatitidis [2]): 40 mm
zone of inhibition at 60 µg/mL (Blastomyces dermatitidis [3]): 40 mm
zone of inhibition at 10 µg/mL (Blastomyces dermatitidis [4]): 40 mm
zone of inhibition at 100 µg/mL (Histoplasma capsulatum [5]): 9 mm
zone of inhibition at 80 µg/mL (Histoplasma capsulatum [6]): 10 mm
zone of inhibition at 40 µg/mL (Histoplasma capsulatum [7]): 10 mm
zone of inhibition at 20 µg/mL (Histoplasma capsulatum [8]): 11 mm
zone of inhibition at 10 µg/mL (Histoplasma capsulatum [9]): 11 mm
zone of inhibition at 100 µg/mL (Histoplasma capsulatum [10]): 17 mm
zone of inhibition at 40 µg/mL (Histoplasma capsulatum [11]): 21 mm
zone of inhibition at 20 µg/mL (Histoplasma capsulatum [12]): 20 mm
zone of inhibition at 100 µg/mL (Histoplasma capsulatum [13]): 26 mm
zone of inhibition at 60 µg/mL (Histoplasma capsulatum [14]): 27 mm
zone of inhibition at 40 µg/mL (Histoplasma capsulatum [15]): 28 mm
zone of inhibition at 10 µg/mL (Histoplasma capsulatum [16]): 26 mm
zone of inhibition at 80 µg/mL (Blastomyces dermatitidis [17]): 13 mm
zone of inhibition at 60 µg/mL (Blastomyces dermatitidis [18]): 13 mm
zone of inhibition at 40 µg/mL (Blastomyces dermatitidis [19]): 13 mm
zone of inhibition at 10 µg/mL (Blastomyces dermatitidis [20]): 16 mm
zone of inhibition at 80 µg/mL (Blastomyces dermatitidis [21]): 25 mm
zone of inhibition at 60 µg/mL (Blastomyces dermatitidis [22]): 25 mm
zone of inhibition at 40 µg/mL (Blastomyces dermatitidis [23]): 26 mm
zone of inhibition at 10 µg/mL (Blastomyces dermatitidis [24]): 28 mm
zone of inhibition at 100 µg/mL (Blastomyces dermatitidis [25]): 33 mm
zone of inhibition at 100 µg/mL (Blastomyces dermatitidis [26]): 16 mm
zone of inhibition at 60 µg/mL (Blastomyces dermatitidis [27]): 20 mm
zone of inhibition at 40 µg/mL (Blastomyces dermatitidis [28]): 20 mm
zone of inhibition at 10 µg/mL (Blastomyces dermatitidis [29]): 20 mm
zone of inhibition at 100 µg/mL (Blastomyces dermatitidis [30]): 31 mm
zone of inhibition at 40 µg/mL (Blastomyces dermatitidis [31]): 33 mm
zone of inhibition at 100 µg/mL (Histoplasma capsulatum [32]): 8 mm
zone of inhibition at 80 µg/mL (Histoplasma capsulatum [33]): 9 mm
zone of inhibition at 60 µg/mL (Histoplasma capsulatum [34]): 9 mm
zone of inhibition at 20 µg/mL (Histoplasma capsulatum [35]): 10 mm
zone of inhibition at 100 µg/mL (Histoplasma capsulatum [36]): 15 mm
zone of inhibition at 80 µg/mL (Histoplasma capsulatum [37]): 18 mm
zone of inhibition at 40 µg/mL (Histoplasma capsulatum [38]): 19 mm
zone of inhibition at 10 µg/mL (Histoplasma capsulatum [39]): 20 mm
zone of inhibition at 80 µg/mL (Histoplasma capsulatum [40]): 30 mm
